This note sets out measurements from ChEMBL document CHEMBL2331536, “Indenoindolone derivatives as topoisomerase II-inhibiting anticancer agents” (Bioorg Med Chem Lett, 2013).

The target of series [1] is T1, DNA topoisomerase 1 (Homo sapiens) (UniProt P11387).
T1 sequence (whole entry): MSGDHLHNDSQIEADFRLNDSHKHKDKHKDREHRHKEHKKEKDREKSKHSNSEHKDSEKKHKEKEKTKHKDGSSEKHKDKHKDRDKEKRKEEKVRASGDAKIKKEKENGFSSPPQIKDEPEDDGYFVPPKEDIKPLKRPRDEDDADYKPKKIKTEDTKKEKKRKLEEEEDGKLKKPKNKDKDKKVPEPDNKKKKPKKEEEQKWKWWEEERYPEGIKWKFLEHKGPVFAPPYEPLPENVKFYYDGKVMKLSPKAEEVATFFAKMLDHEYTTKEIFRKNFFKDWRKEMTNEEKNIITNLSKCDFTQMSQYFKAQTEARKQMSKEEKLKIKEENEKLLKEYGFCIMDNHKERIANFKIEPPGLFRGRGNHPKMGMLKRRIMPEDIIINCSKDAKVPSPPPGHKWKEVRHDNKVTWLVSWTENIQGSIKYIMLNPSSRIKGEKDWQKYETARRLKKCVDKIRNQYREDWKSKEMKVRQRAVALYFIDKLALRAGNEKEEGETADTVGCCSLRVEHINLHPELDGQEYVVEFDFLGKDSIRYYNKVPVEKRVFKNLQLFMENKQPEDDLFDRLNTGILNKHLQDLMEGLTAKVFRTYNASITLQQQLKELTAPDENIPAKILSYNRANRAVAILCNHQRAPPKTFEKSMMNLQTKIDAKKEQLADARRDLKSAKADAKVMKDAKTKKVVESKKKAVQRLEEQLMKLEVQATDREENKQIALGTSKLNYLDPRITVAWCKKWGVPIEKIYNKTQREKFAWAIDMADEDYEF
As to the kind of experiment: Inhibition of human DNA topoisomerase 1 assessed as effect on relaxation of negatively super colied DNA at 100 uM incubated for 30 mins at 37 degC by agarose-gel electrophoresis. The gist of the method: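 Negatively supercoiled DNA treated with human topoisomerase I plus test agent or 100 µM camptothecin, 37 °C, 30 min. Relaxation judged on 1% agarose gel electrophoresis in TAE buffer.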

Series [2] deals with HEK293. As to the kind of experiment: Cytotoxicity against HEK293 cells after 48 hrs by MTT assay. The class given is functional. Conditions: Homo sapiens, HEK293, 48 h; read-out: LC50 (the source's name). Put shortly: (§1)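 HEK-293 (ATCC CRL-1573) or normal monkey kidney Vero (ATCC CCL-81) cells were plated, then exposed to a range of compound concentrations for 48 h. MTT was added, and the formazan was dissolved in detergent solution and read at 570 nm. LC50 is the concentration giving 50% cell death. Data are the mean SD of three separate experiments.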
For orientation: Tetrazolium assays rely on reduction of a dye to a coloured formazan, in cell work by metabolically active cells.

Series [3] concerns the target DNA topoisomerase 2-alpha (Homo sapiens) (UniProt P11388). As to the kind of experiment: Inhibition of human topoisomerase 2alpha at 100 uM incubated for 30 mins at 37 degC by agarose-gel electrophoresis based ATP-dependent kDNA decatenation assay. The gist of the method: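 Commercial topoisomerase drug-screening kit, in vitro ATP-dependent assay. kDNA treated with hTopoIIα plus test agent or 100 µM etoposide, 37 °C, 30 min. Run on 1% agarose gel in TAE buffer; decatenated product quantified.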

Series [4] deals with Nucleic Acid. As to the kind of experiment: Induction of DNA intercalation in negatively Escherichia coli super coiled small circular plasmid DNA assessed as retradation of DNA migration at 100 uM incubated for 20 mins at 37 degC by agarose-gel electrophoresis. Format: nucleic-acid assay. Put shortly:
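250 ng negatively supercoiled small circular plasmid DNA (from E. coli) incubated with test agent or ethidium bromide, 37 °C, 20 min. Products resolved on 1% agarose gel in TAE buffer.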

Series [5] in a line: Cytotoxicity against african green monkey Vero cells after 48 hrs by MTT assay. Format: cell-based. To be noted: chlorocebus sabaeus, read-out: LC50. Put shortly:
as §1

Activity calls are given as the source filed them. The rule behind the calls is not given here.

Chain of DNA topoisomerase 2-alpha (Homo sapiens) (P11388 whole entry): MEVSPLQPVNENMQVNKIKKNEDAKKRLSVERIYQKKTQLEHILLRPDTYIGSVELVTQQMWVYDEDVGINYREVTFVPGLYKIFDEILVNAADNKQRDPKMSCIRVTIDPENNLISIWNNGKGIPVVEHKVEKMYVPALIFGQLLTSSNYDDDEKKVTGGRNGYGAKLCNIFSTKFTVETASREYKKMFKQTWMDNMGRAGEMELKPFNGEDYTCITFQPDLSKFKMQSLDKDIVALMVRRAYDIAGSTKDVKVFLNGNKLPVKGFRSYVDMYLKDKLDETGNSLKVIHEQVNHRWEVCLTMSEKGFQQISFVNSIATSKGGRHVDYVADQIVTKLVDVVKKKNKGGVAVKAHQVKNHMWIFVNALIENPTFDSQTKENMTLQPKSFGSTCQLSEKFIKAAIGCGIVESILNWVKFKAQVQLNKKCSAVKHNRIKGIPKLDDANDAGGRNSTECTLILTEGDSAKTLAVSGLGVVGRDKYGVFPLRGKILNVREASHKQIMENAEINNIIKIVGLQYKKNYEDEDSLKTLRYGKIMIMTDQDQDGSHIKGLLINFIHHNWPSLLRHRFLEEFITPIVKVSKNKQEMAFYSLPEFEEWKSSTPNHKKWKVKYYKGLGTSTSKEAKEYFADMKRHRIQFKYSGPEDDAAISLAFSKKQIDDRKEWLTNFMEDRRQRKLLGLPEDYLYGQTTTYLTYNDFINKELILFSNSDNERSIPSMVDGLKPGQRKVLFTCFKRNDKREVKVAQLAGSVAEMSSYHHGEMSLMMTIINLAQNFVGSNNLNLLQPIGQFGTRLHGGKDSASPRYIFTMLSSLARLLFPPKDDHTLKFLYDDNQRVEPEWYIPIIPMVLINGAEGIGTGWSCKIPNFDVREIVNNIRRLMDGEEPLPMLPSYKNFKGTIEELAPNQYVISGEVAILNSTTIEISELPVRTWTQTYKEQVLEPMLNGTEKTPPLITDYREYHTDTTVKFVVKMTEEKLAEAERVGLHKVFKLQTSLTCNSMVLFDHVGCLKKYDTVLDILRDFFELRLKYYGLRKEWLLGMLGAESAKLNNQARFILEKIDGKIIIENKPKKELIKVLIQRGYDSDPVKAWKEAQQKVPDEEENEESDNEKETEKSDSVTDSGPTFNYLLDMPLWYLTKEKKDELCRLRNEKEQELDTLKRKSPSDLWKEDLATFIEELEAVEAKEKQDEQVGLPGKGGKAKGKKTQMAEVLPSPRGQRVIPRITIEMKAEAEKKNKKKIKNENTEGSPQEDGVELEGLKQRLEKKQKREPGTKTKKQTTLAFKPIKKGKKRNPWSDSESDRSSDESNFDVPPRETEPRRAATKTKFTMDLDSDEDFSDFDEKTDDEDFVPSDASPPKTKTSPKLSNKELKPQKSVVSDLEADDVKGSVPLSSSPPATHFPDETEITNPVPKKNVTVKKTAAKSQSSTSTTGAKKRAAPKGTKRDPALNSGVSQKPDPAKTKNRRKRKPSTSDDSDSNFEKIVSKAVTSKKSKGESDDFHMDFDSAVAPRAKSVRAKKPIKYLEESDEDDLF

For `COc1cc2c(c(OC)c1OC)-c1c(c3ccccc3n1C)C2O` (centres undefined), the inhibition entry in series [1] is “inactive”. Also, in series [2], the CC50 stood at 8 µM. Besides, the inhibition result in series [3] is “Active”. Besides, the outcome in series [4] was inactive. Moreover, the CC50 at 48 h in series [5] came out at 40 µM.

Consider `CC[n+]1c(-c2ccccc2)c2cc(N)ccc2c2ccc(N)cc21`, for which the result in series [4] was Active.

Regarding `COc1cc([C@@H]2c3cc4c(cc3[C@@H](O[C@@H]3O[C@@H]5CO[C@@H](C)O[C@H]5[C@H](O)[C@H]3O)[C@H]3COC(=O)[C@H]23)OCO4)cc(OC)c1O` [ETOPOSIDE], the CC50 in series [2] came to 17 µM. In series [4], the result was inactive. Besides, in series [5], the CC50 at 48 h turned out to be 29 µM.

`COc1ccc(N/N=C2/c3cc(OC)c(OC)cc3-c3c2c2ccccc2n3C)cc1`: the inhibition entry in series [3] was “Active”.

With `c1ccc(N/N=C2\c3ccccc3-c3[nH]c4ccccc4c32)cc1`, the inhibition result in series [3] was “Active”.

In the case of `COc1ccc2c(c1)/C(=N\Nc1ccccc1)c1c-2n(C)c2ccccc12`, in series [3], the inhibition entry was “Active”.

In the case of `O/N=C1\c2ccccc2-c2[nH]c3ccccc3c21`, the inhibition entry in series [1] was “inactive”. The CC50 in series [2] came to 6 µM. Also, the inhibition result in series [3] was “Active”. Besides, the outcome in series [4] was inactive. In series [5], the CC50 at 48 h amounted to 60 µM.

Consider `CN1c2ccccc2C2=C(O)c3ccccc3C21` (centres undefined), for which the inhibition entry in series [3] was “Active”.

With `Cc1ccc(N/N=C2\c3ccccc3-c3c2c2ccccc2n3C)cc1`, the inhibition result in series [3] is “Active”.

Consider `COc1ccc2c(c1)c1c(n2C)-c2ccccc2/C1=N\Nc1ccccc1`, for which the inhibition result in series [3] is “Active”.

On to `O=C(N/N=C1\c2ccccc2-c2c1c1ccccc1n2Cc1ccccc1)Nc1ccccc1`, for which the inhibition entry in series [3] is “Active”.

For the compound `Cn1c2c(c3ccccc31)/C(=N/Nc1ccccc1)c1ccccc1-2`, the inhibition entry in series [3] is “Active”.

`NC(=S)N/N=C1\c2ccccc2-c2[nH]c3ccccc3c21`: the inhibition entry in series [1] was “inactive”. For the same compound, the CC50 in series [2] was found to be 7 µM. Also, in series [3], the inhibition result is “Active”. The result in series [4] was inactive. For the same compound, in series [5], the CC50 at 48 h was 50 µM.

In the case of `COc1ccc(N/N=C2\c3ccccc3-c3c2c2ccccc2n3Cc2ccccc2)cc1`, the inhibition result in series [3] is “Active”.

Consider `O/N=C1\c2ccccc2-c2c1c1ccccc1n2Cc1ccccc1`, for which the inhibition entry in series [3] was “Active”.

As for `Cn1c2c(c3ccccc31)/C(=N/NC(=O)Nc1ccccc1)c1ccccc1-2`, the inhibition entry in series [3] was “Active”.

For the compound `COc1ccc2c(c1)/C(=N\O)c1c-2n(C)c2ccccc12`, in series [1], the inhibition entry was “inactive”. The CC50 in series [2] was 5 µM. In series [3], the inhibition result was “Active”. In series [4], the outcome was inactive. Besides, in series [5], the CC50 at 48 h worked out at 60 µM.

As for `COc1ccc2c(c1)C(O)c1c-2n(C)c2ccccc12` (centres undefined), in series [1], the inhibition result was “inactive”. The CC50 in series [2] is 4 µM. In addition, in series [3], the inhibition result was “Active”. Further, in series [4], the outcome was inactive. Further, the CC50 at 48 h in series [5] stood at 30 µM.

In the case of `c1ccc(Cn2c3c(c4ccccc42)/C(=N/Nc2ccccc2)c2ccccc2-3)cc1`, the inhibition entry in series [3] is “Active”.

For `COc1ccc(N/N=C2/c3cc(OC)c(OC)c(OC)c3-c3c2c2ccccc2n3C)cc1`, the inhibition entry in series [3] was “Active”.

On to `COc1ccc(N/N=C2\c3ccccc3-c3c2c2ccccc2n3C)cc1`, for which, in series [3], the inhibition entry was “Active”.

Take `O=c1[nH]cc(F)c(=O)[nH]1` [FLUOROURACIL]: in series [2], the CC50 is 25 µM.
